Assay results reported in ChEMBL document CHEMBL5137074 (J Med Chem, 2022).

What was measured:
[1] = biological target: T1, Membrane-associated tyrosine- and threonine-specific cdc2-inhibitory kinase (Homo sapiens, UniProt Q99640)
T1 sequence (Q99640 whole entry): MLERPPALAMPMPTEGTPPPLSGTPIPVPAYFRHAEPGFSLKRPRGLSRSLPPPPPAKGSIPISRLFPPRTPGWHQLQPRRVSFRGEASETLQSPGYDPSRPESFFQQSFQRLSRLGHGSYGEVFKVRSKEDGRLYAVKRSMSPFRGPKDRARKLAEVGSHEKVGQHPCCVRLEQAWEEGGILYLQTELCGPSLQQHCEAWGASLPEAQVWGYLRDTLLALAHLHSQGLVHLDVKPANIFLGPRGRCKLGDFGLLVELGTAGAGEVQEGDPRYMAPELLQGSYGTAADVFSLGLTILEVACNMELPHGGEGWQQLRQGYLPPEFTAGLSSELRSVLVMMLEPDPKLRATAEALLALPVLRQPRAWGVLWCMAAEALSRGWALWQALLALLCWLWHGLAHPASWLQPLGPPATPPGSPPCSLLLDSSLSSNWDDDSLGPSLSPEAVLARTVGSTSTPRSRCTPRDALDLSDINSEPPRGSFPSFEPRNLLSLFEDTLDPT

[2] = biological target: T2, Ephrin type-B receptor 3 (Homo sapiens, UniProt P54753); experiment: Inhibition of full length Nano-luc fused EPHB3 in human HEK-293T cells incubated for 2 hrs by cell based NanoBRET target engagement assay
T2 sequence (P54753 whole entry): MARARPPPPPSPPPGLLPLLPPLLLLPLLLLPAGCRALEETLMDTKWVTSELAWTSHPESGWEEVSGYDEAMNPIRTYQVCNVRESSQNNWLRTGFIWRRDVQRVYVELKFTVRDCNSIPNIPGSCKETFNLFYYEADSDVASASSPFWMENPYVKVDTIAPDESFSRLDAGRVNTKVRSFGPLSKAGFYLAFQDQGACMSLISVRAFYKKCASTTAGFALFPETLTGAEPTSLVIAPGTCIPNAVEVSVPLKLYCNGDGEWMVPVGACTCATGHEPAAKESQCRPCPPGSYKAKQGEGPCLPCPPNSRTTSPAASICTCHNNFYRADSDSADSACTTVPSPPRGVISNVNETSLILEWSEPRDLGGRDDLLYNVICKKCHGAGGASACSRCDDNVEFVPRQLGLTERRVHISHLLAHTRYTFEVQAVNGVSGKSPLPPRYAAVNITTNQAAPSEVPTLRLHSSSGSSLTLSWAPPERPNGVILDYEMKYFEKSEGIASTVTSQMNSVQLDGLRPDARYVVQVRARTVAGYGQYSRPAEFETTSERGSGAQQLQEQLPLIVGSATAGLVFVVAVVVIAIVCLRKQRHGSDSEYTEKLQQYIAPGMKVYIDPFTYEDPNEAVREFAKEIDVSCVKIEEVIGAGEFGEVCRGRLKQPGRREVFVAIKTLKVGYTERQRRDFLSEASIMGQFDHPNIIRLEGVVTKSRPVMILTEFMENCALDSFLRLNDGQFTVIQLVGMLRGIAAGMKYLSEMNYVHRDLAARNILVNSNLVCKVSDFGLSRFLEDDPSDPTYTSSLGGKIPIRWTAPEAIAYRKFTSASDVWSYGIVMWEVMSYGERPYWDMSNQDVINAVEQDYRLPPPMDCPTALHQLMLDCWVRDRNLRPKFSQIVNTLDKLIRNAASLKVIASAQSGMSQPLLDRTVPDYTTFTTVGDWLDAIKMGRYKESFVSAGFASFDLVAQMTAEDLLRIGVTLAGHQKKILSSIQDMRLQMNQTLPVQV
Method in brief: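 HEK293T cells transiently transfected with the NanoLuc–kinase fusion vector plus carrier DNA and left overnight at 37 °C/5% CO2. Cells were resuspended in phenol red-free Opti-MEM at 17000 cells/well with the tracer. They were then exposed to compound for 2 h at 37 °C, and substrate/inhibitor mix was added. Acceptor (610 nm) and donor (450 nm) emissions were read.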

[3] = biological target: Wee1-like protein kinase (Homo sapiens, UniProt P30291); experiment: Inhibition of WEE1 (unknown origin)
[4] = Metabolic stability in human hepatocytes assessed as intrinsic clearance measured per 10^6 cells
[5] = Plasma protein binding in human at 1 uM; format: ADME, cell-free
Method in brief: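 Plasma protein binding measured at 1 μM compound in human plasma, with rat plasma run alongside.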

[6] = rat, in vivo, iv, 1 mg/kg, 24 h
[7] = Oral bioavailability in Cynomolgous monkey at 1 mg/kg measured upto 24 hrs by reversed phase LCMS analysis; format: ADME, organism-based, Macaca fascicularis; settings: cynomolgus monkey, in vivo
[8] = biological target: Cytochrome P450 2D6 (Homo sapiens, UniProt P10635); experiment: Inhibition of CYP2D6 (unknown origin)
[9] = Apparent permeability across apical to basolateral side in human Caco-2 cells
[10] = Oral bioavailability in CD-1 mouse at 2.5 to 5 mg/kg measured upto 24 hrs by HPLC-LCMS analysis; format: ADME, organism-based; settings: in vivo, dose 2.5-5 mg/kg
Method in brief: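 Female CD1 mice (20–30 g) dosed IV at 1 mg/kg as a solution. Oral dosing at 2.5 or 5 mg/kg as a suspension in 0.5% methyl cellulose. […] Non-compartmental analysis.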

[11] = biological target: T3, Cytochrome P450 3A4 (Homo sapiens, UniProt P08684); experiment: Induction of CYP3A4 in human hepatocytes at 3 uM relative to rifampicin; format: ADME, cell-based, Hepatocyte
Method in brief: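 Single-donor human hepatocytes exposed at 3 μM. CYP3A4 induction expressed as % of the 10 μM rifampicin positive control.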

[12] = rat, in vivo, po, 5 mg/kg, 24 h
[13] = Plasma protein binding in rat at 1 uM
[14] = biological target: Cytochrome P450 2C9 (Homo sapiens, UniProt P11712); experiment: Inhibition of CYP2C9 (unknown origin)
[15] = Oral bioavailability in Beagle dog at 1 mg/kg measured upto 24 hrs by reversed phase LCMS analysis; format: ADME, organism-based, Canis lupus familiaris; settings: in vivo
[16] = biological target: T3, Cytochrome P450 3A4; experiment: Inhibition of CYP3A4 (unknown origin)

T3 sequence (P08684 whole entry): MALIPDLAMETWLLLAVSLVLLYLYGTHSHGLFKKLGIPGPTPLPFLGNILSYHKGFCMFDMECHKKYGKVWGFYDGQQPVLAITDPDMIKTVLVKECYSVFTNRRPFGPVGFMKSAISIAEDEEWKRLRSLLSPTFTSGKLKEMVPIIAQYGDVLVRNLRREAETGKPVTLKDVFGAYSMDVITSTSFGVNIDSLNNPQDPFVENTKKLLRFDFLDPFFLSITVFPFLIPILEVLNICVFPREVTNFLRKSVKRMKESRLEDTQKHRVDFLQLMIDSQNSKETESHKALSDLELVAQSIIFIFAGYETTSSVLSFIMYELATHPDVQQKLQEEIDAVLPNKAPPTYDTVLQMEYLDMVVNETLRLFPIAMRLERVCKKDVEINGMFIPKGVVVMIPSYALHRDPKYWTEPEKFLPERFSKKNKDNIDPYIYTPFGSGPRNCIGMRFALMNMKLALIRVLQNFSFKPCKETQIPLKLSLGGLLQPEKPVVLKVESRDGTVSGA
Wee1-like protein kinase, sequence (P30291 whole entry): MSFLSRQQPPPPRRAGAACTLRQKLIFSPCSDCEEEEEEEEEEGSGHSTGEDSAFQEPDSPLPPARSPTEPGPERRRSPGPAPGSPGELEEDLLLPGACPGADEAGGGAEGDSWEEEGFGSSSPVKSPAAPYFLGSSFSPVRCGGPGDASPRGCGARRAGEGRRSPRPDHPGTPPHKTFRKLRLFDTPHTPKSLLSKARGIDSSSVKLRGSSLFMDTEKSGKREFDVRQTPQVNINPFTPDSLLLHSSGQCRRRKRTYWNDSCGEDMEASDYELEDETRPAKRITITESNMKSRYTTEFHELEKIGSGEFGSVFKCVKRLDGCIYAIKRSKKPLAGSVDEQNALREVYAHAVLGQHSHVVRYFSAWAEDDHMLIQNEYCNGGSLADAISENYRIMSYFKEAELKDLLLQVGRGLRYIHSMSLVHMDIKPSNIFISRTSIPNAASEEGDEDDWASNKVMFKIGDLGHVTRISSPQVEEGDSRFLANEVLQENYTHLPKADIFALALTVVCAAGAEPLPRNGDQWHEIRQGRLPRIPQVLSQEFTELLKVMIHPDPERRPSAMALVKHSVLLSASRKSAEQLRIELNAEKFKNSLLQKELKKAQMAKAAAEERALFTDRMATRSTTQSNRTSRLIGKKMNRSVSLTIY
Cytochrome P450 2D6, sequence (P10635 whole entry): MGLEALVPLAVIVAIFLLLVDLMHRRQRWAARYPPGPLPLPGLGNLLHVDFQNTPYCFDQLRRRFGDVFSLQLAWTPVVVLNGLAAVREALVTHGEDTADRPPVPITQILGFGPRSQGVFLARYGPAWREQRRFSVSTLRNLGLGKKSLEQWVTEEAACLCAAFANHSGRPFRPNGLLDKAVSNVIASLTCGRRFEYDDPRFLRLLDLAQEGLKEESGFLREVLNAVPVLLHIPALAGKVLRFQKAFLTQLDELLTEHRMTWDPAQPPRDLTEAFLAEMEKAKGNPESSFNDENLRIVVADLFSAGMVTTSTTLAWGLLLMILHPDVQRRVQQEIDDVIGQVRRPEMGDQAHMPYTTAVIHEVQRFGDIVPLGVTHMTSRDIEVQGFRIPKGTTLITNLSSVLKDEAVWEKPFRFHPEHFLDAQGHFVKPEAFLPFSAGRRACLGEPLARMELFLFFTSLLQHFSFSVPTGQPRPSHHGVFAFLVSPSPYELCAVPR
Cytochrome P450 2C9, sequence (P11712 whole entry): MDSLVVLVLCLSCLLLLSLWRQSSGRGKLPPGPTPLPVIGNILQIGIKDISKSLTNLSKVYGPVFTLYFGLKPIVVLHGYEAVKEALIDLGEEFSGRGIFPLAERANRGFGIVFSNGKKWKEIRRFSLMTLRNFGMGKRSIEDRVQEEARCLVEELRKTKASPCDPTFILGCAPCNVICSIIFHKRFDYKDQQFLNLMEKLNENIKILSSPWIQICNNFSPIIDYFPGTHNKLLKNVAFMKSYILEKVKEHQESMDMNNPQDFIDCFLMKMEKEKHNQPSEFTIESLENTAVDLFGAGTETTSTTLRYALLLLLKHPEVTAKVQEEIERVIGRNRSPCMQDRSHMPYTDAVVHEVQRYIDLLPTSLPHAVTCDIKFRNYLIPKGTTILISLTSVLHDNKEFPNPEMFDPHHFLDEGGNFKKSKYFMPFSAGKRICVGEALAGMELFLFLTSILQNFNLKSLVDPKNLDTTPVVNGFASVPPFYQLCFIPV

NC(=O)c1c(N)n(-c2cccc3[nH]ccc23)c2nc3ccccc3nc12
IC50 [1]: > 20000 nM

Cc1ccc(O)cc1-n1c(N)c(C(N)=O)c2cc3ccccc3nc21
IC50 [2]: 7 nM

Cc1ccc(O)c(C)c1-n1c(N)c(C(N)=O)c2nc3cccc(Br)c3nc21
IC50 [1]: < 3 nM

Cc1ccc(O)c(Cl)c1-n1c(N)c(C(N)=O)c2nc3ccccc3nc21
IC50 [2]: 7 nM
IC50 [3]: 940 nM

Cc1c(O)cccc1-n1c(N)c(C(N)=O)c2nc3ccccc3nc21
IC50 [3]: 2200 nM

Cc1ccc(O)cc1-n1c(N)c(C(N)=O)c2nc3ccccc3nc21
IC50 [2]: 7 nM
IC50 [3]: 3700 nM

NC(=O)c1c(N)n(-c2cccc3[nH]ncc23)c2nc3ccccc3nc12
IC50 [3]: 5200 nM

Cc1ccc(O)c(C)c1-n1c(N)c(C(N)=O)c2cc(Cl)cnc21
hepatocyte CLint [4]: 4.5 µL/min/1e6 cells
PPB [5]: 89.6%
CL free [6]: 215 mL/min/kg
F [7]: 32%
IC50 [8]: > 30000 nM
Papp [9]: 18.3 10^-6 cm/s
F [10]: 21%
Activity [11]: 26.7%
F [12]: 37%
PPB [13]: 88.1%
IC50 [14]: 26000 nM
F [15]: 33%
IC50 [16]: > 30000 nM

Cc1ccc(O)c(C)c1-n1c(N)c(C(N)=O)c2nccnc21
CLH [4]: < 3 µL/min
CL free [6]: 81 mL/min/kg
IC50 [8]: > 30000 nM
Papp [9]: 19 10^-6 cm/s
F [12]: 56%
PPB [13]: 81%
IC50 [14]: > 30000 nM
IC50 [16]: > 30000 nM

NC(=O)c1c(N)n(-c2cccc3[nH]nnc23)c2nc3ccccc3nc12
IC50 [1]: > 20000 nM

Cc1ccc(O)c(C)c1-n1c(N)c(C(N)=O)c2nc3cccc(C4=CCCC4)c3nc21
IC50 [1]: < 3 nM

Cc1ccc(O)c(C)c1-n1c(N)c(C(N)=O)c2nc3cccc(-c4ccnn4C)c3nc21
IC50 [1]: < 3 nM

Cc1ccc(N)cc1-n1c(N)c(C(N)=O)c2nc3ccccc3nc21
IC50 [1]: > 20000 nM

Cc1ccc(O)c(C)c1-n1c(N)c(C(N)=O)c2nc3ccccc3nc21
IC50 [3]: 580 nM
